Two molecules from ChEMBL document CHEMBL1933027, “Time-dependent botulinum neurotoxin serotype A metalloprotease inhibitors” (Bioorg Med Chem, 2011) can be followed below.

The inhibition is the drop in the measured response relative to a control, in per cent. The IC50 is the concentration that gives 50% inhibition. Read a low IC50 as higher potency.

For test [1], the target named is Botulinum neurotoxin type A (Clostridium botulinum) (UniProt P0DPI0). In words: Inhibition of clostridium botulinum BoNT/A-mediated SNAP-25 substrate cleavage in chicken neurons at 30 uM preincubated for 15 mins before substrate addition.
The target in test [2] is Matrix metalloproteinase-9 (Homo sapiens, UniProt P14780). The test is described as follows: Inhibition of human MMP9.
The target in test [3] is Botulinum neurotoxin type A (Clostridium botulinum) (UniProt P0DPI0).
For test [4] the target is unchanged. The test is described as follows: Ratio of Kinact to Ki for clostridium botulinum BoNT/A light chain. The essentials: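 BoNT/A LC was incubated with selected inhibitor concentrations for various times. Remaining activity was then measured by the FRET assay, and kobs/[I] was derived from the plotted data using a published method.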
In test [5] the target is T1, Lethal factor (Bacillus anthracis, UniProt P15917).
T1 sequence (P15917 whole entry): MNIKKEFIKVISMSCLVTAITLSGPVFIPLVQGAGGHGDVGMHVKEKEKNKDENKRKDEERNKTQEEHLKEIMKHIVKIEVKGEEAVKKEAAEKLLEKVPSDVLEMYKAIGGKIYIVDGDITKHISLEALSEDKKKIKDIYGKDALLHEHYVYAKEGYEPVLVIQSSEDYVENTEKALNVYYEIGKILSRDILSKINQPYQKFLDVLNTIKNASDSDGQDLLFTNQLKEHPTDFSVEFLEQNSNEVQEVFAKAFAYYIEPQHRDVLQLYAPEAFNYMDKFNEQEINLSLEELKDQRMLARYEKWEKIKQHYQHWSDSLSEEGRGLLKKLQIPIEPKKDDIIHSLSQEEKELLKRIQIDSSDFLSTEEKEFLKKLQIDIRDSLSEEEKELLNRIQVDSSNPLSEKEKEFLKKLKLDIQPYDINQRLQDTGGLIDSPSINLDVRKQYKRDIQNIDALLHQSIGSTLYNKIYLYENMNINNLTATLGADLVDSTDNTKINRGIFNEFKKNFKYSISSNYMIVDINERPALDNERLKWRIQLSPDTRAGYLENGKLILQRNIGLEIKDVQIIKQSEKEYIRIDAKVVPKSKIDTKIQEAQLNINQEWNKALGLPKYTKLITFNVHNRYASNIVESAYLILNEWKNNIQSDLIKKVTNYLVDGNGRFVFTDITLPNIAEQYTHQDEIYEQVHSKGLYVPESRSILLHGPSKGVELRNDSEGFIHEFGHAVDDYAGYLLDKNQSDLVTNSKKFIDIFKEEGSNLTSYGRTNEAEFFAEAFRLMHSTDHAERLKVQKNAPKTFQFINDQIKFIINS
The test is described as follows: Inhibition of Bacillus anthracis lethal factor using MCA-KKVYPYPME[dnp]Kamide peptide substrate after 30 mins by FRET assay.

Test [6] has as its target Botulinum neurotoxin type A (Clostridium botulinum, UniProt P0DPI0). In words: Inhibition of Clostridium botulinum BoNT/A light chain-mediated SNAP-25 substrate cleavage preincubated for 90 mins by FRET assay. Summed up:
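Compound was preincubated with BoNT/A LC for 90 min before the 40-min FRET assay (20 μM SNAP-25 peptide, 2 nM enzyme, 37 °C, ex 398/em 485 nm). IC50 is the concentration giving 50% inhibition.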

Active and inactive are the calls of the source. The calls are words filed in the database; no cut-off is given here.

Chain of Botulinum neurotoxin type A (Clostridium botulinum) (P0DPI0 2-448 limits assumed): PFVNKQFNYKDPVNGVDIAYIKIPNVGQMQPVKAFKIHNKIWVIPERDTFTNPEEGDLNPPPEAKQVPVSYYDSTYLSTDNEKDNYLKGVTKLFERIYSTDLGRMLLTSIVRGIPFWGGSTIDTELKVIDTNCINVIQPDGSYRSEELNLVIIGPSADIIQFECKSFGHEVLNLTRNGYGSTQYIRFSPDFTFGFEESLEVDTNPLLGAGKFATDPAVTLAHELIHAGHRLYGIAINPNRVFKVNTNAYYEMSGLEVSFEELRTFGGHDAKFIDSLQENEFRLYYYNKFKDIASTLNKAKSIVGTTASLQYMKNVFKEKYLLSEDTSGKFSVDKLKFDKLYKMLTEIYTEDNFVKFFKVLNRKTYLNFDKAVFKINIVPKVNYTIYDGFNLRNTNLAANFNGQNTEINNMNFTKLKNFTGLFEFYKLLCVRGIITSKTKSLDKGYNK
Chain of Matrix metalloproteinase-9 (P14780 whole entry): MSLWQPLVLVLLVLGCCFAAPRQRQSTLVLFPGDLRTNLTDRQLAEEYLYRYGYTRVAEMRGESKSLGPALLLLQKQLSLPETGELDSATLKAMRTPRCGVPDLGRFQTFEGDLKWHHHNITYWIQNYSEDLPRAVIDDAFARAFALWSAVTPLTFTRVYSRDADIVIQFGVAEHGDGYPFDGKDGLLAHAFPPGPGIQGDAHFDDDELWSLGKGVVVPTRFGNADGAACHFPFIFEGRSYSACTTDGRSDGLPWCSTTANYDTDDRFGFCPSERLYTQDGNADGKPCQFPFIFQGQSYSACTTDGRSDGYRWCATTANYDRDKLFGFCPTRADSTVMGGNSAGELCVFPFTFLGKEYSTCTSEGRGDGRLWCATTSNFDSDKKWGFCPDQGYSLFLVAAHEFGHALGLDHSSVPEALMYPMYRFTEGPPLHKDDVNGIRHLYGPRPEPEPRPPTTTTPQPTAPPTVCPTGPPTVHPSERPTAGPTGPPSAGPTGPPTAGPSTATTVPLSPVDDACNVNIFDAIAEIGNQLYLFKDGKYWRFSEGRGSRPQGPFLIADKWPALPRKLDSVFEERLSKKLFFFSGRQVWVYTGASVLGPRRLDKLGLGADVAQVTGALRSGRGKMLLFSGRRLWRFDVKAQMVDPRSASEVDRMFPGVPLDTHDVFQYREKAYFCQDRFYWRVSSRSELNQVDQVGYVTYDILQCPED
Chain of Botulinum neurotoxin type A (P0DPI0 2-448 limits assumed): as the sequence (P0DPI0 2-448 limits assumed) above

Take `N#C/C(=C\c1ccc(-c2cccs2)s1)c1nc2ccccc2[nH]1`: the inhibition in test [1] is 58%. Moreover, the IC50 was greater than 100 µM in test [2], greater than 100 µM in test [5] and 17 µM in test [6]. For the same molecule, in test [3], the TDI entry was “Active”. In addition, the Ratio in test [4] is 326 M⁻¹ s⁻¹.

`COc1ccc(/C=C(\C#N)c2nc3ccccc3[nH]2)cc1I` came in with an inhibition in test [1] of less than 10%. Also, the IC50 in test [2] was greater than 100 µM; in test [5], 74 µM. Also, the Ratio in test [4] came out at 979 M⁻¹ s⁻¹.
